Laboratory results published in PMC9054024 (Science Advances, 2022).
Each block holds one molecule with its values, some of them ahead of it. Ends that are not written are not given here. * marks the point of attachment. Biotin = O=C1N[C@H]2[C@H](CS[C@H]2CCCCC(=O)*)N1

Assays:
Colo320 and HCT116 cells = test: Proliferation assay, β-catenin–dependent cell lines; format: cell-based, human; conditions: 5, 10, or 20 μM; 24, 48, 72, and 96 hours
Summary of the method: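 Colo320, HCT116 and RKO cells were seeded in triplicate at 3000 cells/well and treated with DMSO vehicle or 5, 10 or 20 μM compound. Proliferation was measured by CellTiter-Glo 2.0 luminescence, relative to the respective baseline readings.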

AXIN2, CD44, PARP, ABC = test: Immunoblots of β-catenin–dependent cell lines Colo320 and HCT116; format: cell-based, human; conditions: Colo320 and HCT116, 24 and 48 hours
Summary of the method: (§1)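 HCT116 (McCoy's), Colo320 (RPMI 1640) and RKO (DMEM) were grown with 10% FBS at 37°C, 5% CO2, with DMSO as vehicle. Membranes were probed overnight at 4°C with primary antibodies in blocking buffer, then HRP secondary, and detected by chemiluminescence. Densitometry was normalized to actin.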

[1] = tested on: Wnt transcriptional activity; test: Dual-luciferase Wnt reporter assay in Colo320 and HCT116 cells; format: cell-based, human; conditions: 16 hours, versus vehicle
Summary of the method: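 Stable reporter cells came from lentiviral transduction: firefly luciferase under a 7XTCF promoter and Renilla luciferase under an EF1alpha promoter. 30,000 cells/well were treated 16 h with DMSO vehicle or increasing compound concentrations. Firefly and Renilla signals were read by Dual-Glo, in triplicate.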

[2] = target: T1, β-catenin complexes with E-cadherin (Homo sapiens, UniProt P35222); test: β-catenin Co-IP assay in DLD-1 cells; format: cell-based
T1 sequence (P35222 2-781 limits assumed): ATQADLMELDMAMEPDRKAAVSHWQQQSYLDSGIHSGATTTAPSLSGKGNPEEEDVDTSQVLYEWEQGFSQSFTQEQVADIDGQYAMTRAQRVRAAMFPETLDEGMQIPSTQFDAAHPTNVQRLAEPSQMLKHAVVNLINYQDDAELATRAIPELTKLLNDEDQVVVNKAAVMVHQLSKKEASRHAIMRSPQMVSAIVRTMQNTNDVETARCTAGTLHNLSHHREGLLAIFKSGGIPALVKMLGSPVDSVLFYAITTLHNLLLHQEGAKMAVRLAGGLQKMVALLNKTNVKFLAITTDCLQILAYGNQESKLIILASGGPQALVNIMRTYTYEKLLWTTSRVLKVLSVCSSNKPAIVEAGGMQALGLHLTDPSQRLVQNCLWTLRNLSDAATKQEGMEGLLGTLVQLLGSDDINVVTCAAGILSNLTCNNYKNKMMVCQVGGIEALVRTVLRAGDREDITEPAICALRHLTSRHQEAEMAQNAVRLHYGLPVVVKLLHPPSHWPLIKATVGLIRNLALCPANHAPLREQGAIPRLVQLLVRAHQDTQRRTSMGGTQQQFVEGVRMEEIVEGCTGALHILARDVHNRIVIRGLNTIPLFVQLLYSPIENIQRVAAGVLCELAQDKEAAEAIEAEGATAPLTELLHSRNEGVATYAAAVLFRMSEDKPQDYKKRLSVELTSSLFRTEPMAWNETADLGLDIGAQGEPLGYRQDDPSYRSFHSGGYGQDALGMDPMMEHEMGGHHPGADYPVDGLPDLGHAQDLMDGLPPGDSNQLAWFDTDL
T1 sequence (P12830 155-882 partner): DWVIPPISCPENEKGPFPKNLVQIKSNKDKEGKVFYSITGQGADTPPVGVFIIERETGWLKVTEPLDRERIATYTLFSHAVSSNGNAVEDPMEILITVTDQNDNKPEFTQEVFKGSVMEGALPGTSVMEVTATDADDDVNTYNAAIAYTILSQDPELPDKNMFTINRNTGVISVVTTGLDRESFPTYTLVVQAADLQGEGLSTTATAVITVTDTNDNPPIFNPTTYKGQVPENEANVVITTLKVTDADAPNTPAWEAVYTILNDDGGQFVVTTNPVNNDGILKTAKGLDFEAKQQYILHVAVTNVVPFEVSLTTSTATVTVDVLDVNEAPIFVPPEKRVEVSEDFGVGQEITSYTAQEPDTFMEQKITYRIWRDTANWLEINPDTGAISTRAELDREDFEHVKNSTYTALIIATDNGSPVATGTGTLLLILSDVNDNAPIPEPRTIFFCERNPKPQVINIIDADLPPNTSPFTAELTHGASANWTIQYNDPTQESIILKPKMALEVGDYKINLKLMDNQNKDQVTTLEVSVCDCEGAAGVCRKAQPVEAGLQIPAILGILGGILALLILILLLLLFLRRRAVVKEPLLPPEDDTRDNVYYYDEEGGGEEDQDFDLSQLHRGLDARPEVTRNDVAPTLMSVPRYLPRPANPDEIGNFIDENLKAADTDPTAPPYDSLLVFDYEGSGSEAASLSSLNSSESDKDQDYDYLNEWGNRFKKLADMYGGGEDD
Summary of the method: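 DLD-1 cells treated 16 h with DMSO vehicle or 1, 10 or 20 μM compound, then lysed in whole-cell lysis buffer. 800 μg extract incubated with 3.5 μg anti-β-catenin, with normal rabbit IgG as negative control. Protein G magnetic beads added for 1 h at 4°C, washed four times (150 mM NaCl) and eluted in reducing buffer. 2% input included. Immunoblotting used chemiluminescence and actin-normalised densitometry.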

[3] = tested on: Wnt target genes AXIN2 and CD44; test: RT-qPCR of Wnt target genes in Colo320 and HCT116 cells; format: cell-based, human; conditions: 10 or 20 μM for 6, 24, and 48 hours
Summary of the method: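 Colo320 and HCT116 cells treated with DMSO vehicle or 10 or 20 μM compound for 6, 24 and 48 h. Total RNA isolated with TRIzol, reverse-transcribed, and SYBR Green qPCR run. Expression normalised to B2M and PMM1 or GAPDH by the ΔΔCT method.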

β-catenin/BCL9 complexes = target: T2, β-catenin/BCL9 complexes (Homo sapiens, UniProt P35222); test: BCL9 Co-IP assay in Colo320 and HCT116 cells; format: cell-based; conditions: Colo320 and HCT116, 16 hours
T2 sequence (P35222 2-781 limits assumed): T1 sequence (P35222 2-781 limits assumed)
Summary of the method: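 Colo320 and HCT116 cells (with 4T1) were treated for 16 h with DMSO vehicle or 1, 10 or 20 μM compound. Nuclei were isolated and digested with hypotonic and digestion buffers, and nuclear protein was quantified by Bradford. 800 μg nuclear extract was immunoprecipitated overnight at 4°C with 3.5 μg anti-BCL9, with normal rabbit IgG as negative control, then immunoblotted.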

AXIN2, CD44, PARP = test: Immunoblots of β-catenin–independent cell line RKO; format: cell-based, human; conditions: RKO cells
Summary of the method: as §1

HCT116 and Colo320 cells = test: Viability assay; format: cell-based, human; conditions: 48 hours; for cell viability compared to vehicle controls: 20 μM; for effect of addition of cholesterol on viability: 20 μM compound ± cholesterol 20 μM
Summary of the method: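 HCT116 and Colo320 cells were treated 48 h with the indicated agents at 20 μM, including water-soluble cholesterol, alone or combined. Viability was measured by CellTiter-Glo luminescence in triplicate and expressed relative to vehicle-treated cells.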

HCT116 cells = test: Fluorescent staining of lipids and cholesterol in HCT116 cells; format: cell-based, human; conditions: treated for 24 and 48 hours
Summary of the method: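 HCT116 cells in glass-bottomed dishes treated with vehicle or 20 μM compound for 4, 8, 24 and 48 h. Fixed in 4% paraformaldehyde, stained with 2 μM BODIPY 493/503 for 15 min plus DAPI (1 μg/ml). Cholesterol stained with a filipin III kit. For localisation at 48 h, filipin was combined with anti-SERCA-ATPase (ER) or LipidSpot (lipid droplets). Imaged with a ×40 dry objective.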

[4] = target: human CTNNB1 region 141-305 (short protein) (human) (UniProt P35222); test: ITC
[5] = target: T3, full-length recombinant β-catenin (1 to 781 amino acids, 88 kDa) (human, UniProt P35222 1-781); test: AlphaScreen or HTRF
T3 sequence: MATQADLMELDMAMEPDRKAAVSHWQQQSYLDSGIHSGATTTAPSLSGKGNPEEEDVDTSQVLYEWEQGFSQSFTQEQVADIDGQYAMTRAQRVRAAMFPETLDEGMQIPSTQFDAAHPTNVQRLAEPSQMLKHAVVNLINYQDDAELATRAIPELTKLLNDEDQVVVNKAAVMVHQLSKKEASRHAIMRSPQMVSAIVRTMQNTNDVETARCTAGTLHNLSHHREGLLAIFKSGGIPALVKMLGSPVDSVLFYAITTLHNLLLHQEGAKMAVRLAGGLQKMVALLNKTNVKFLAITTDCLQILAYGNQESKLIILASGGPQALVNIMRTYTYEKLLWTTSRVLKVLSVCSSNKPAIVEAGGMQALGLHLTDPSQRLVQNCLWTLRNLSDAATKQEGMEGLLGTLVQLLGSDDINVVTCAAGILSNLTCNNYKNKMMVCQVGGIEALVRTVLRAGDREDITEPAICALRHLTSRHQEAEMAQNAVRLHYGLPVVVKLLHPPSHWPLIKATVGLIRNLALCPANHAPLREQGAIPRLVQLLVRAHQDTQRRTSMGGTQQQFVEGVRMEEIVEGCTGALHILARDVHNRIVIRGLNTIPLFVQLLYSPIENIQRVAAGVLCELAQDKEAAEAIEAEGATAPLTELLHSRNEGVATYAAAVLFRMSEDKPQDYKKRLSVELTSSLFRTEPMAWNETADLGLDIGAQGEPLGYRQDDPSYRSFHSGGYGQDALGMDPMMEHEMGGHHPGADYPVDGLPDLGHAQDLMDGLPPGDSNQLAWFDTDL

- concentration inhibiting β-catenin/BCL9 complexes in Co-IP (β-catenin/BCL9 complexes): 1 µM
- PARP cleavage (AXIN2, CD44, PARP): minor PARP cleavage at 10 and 20 μM
Molecule: O=C(Nc1ccccc1Oc1nc2ccccc2n2cnnc12)c1cccs1 [C-2]
- proliferation (Colo320 and HCT116 cells): significantly reduced the proliferation
- PARP cleavage (AXIN2, CD44, PARP, ABC): increased the cleavage of poly(adenosine diphosphate–ribose) polymerase (PARP)
- abundance of active β-catenin (ABC) (AXIN2, CD44, PARP, ABC): decreased abundance of “active” dephosphorylated β-catenin
- protein expression of AXIN2 and CD44 (AXIN2, CD44, PARP, ABC): significantly decreased the protein expression of AXIN2 and CD44
- inhibition of Wnt signaling (firefly/renilla luciferase ratio) [1]: significantly inhibited Wnt signaling
- disruption of β-catenin complexes with E-cadherin [2]: Neither compound disrupted the ability of β-catenin to form complexes with E-cadherin
- expression of AXIN2 and CD44 mRNAs [3]: significantly inhibited the expression of AXIN2 and CD44 mRNAs
- expression of AXIN2 or CD44 protein (AXIN2, CD44, PARP): did not affect their expression of AXIN2 or CD44 protein

- concentration inhibiting β-catenin/BCL9 complexes in Co-IP (β-catenin/BCL9 complexes): 20 µM
Molecule: COc1ccc(C)cc1CN1CCC(c2cc3ncccc3cn2)CC1 [C-3]

The next lines start with the molecule.

Molecule: O=C1[C@H](Cc2ccc(O)cc2)N2C(=O)CCN(C(=O)NCc3ccccc3)[C@H]2CN1Cc1cccc2ccccc12 [ICG-001, reference compound]
- inhibition of Wnt signaling (firefly/renilla luciferase ratio) [1]: significantly inhibited Wnt signaling
- cell viability compared to vehicle controls (HCT116 and Colo320 cells): significantly reduced cell viability

Molecule: CCN(CC)CCO[C@H]1CC[C@@]2(C)C(=CC[C@@H]3[C@@H]2CC[C@]2(C)C(=O)CC[C@@H]32)C1.Cl [U-18666A]
- intracellular lipids (BODIPY) (HCT116 cells): substantial intracellular lipid accumulation

Molecule: CC(C)c1cc(C(C)C)c(CC(=O)NS(=O)(=O)Oc2c(C(C)C)cccc2C(C)C)c(C(C)C)c1 [avasimibe]
- effect of addition of cholesterol on viability (HCT116 and Colo320 cells): did not affect the viability
- cell viability compared to vehicle controls (HCT116 and Colo320 cells): significantly reduced cell viability

Molecule: CC[C@H](C)C(=O)O[C@H]1C[C@@H](C)C=C2C=C[C@H](C)[C@H](CC[C@@H]3C[C@@H](O)CC(=O)O3)[C@H]21 [lovastatin]
- effect of addition of cholesterol on viability (HCT116 and Colo320 cells): did not affect the viability
- cell viability compared to vehicle controls (HCT116 and Colo320 cells): significantly reduced cell viability

Molecule: nonbiotinylated BCL9-HD2 peptide
- Kd [4]: 2.74 µM

Molecule: Biotin-LSQEQLEHRERSLQTLRDIQRM [N-terminal biotinylated BCL9-HD2 peptide]
- binding result [5]: binds
